According to ChEMBL document CHEMBL4619810, “Fluorescent H2 Receptor Squaramide-Type Antagonists: Synthesis, Characterization, and Applications” (ACS Med Chem Lett, 2020):
Activity calls are given as the source filed them. The calls are words filed in the database; no cut-off is given here.

Key:
Histamine H2 receptor [1] = biological target: Histamine H2 receptor (Rattus norvegicus, UniProt P25102); test: Displacement of [125I]-aminopotentidine from rat H2R expressed in human COS7 cells incubated for 90 mins gamma counting method; format: cell-based, COS-7
Chain of Histamine H2 receptor (Rattus norvegicus, UniProt P25102) (P25102 whole entry): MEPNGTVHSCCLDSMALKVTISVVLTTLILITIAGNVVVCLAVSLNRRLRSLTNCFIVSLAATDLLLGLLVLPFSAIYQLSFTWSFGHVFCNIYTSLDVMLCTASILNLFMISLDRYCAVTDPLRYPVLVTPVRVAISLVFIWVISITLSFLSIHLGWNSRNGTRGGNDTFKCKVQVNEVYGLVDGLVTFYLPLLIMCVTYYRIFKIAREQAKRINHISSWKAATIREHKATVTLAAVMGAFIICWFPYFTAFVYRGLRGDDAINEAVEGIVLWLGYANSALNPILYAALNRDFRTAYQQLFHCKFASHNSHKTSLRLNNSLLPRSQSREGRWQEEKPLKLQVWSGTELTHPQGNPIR

HEK-293T [2] = test: Cytotoxicity against human HEK293T cells assessed as reduction in cell viability at 100 nM incubated for 90 mins by flow cytometry analysis; format: cell-based; conditions: 1.5 h, 0.1 µM
Histamine H2 receptor [3] = biological target: T1, Histamine H2 receptor (Homo sapiens, UniProt P25021); test: Binding affinity to H2R in human HEK293T cell membrane assessed as drug localization at 75 nM incubated for 60 mins followed by compound washoff by confocal microscopy analysis; format: cell-based; conditions: HEK-293T
T1 sequence (P25021 whole entry): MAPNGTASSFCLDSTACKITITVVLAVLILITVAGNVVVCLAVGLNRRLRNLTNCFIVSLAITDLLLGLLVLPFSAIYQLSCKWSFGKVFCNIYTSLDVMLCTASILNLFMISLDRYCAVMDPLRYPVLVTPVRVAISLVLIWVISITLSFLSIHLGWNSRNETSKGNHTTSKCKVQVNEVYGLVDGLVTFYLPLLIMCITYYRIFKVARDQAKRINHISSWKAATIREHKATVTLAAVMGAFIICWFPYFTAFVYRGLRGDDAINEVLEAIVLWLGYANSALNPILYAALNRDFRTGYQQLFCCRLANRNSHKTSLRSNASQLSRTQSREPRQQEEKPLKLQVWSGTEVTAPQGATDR
How it was run: (§1)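 Adherent HEK293T-hH2R-qs5 cells incubated with fluorescent ligand 60 min at rt, then washed; Hoechst 33342 nuclear counterstain; famotidine (300-fold excess) defines nonspecific binding; membrane localization imaged by automated cell imaging.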

Histamine H2 receptor [4] = biological target: T1, Histamine H2 receptor; test: Agonist activity at human H2R expressed in human HEK293T cells assessed as effect on beta-arrestin2 recruitment incubated for 60 mins by brightglo-reagent based assay; format: cell-based; conditions: HEK-293T
Histamine H2 receptor [5] = biological target: T1, Histamine H2 receptor; test: Binding affinity to H2R in human HEK293T cell membrane assessed as drug localization at 100 nM in presence of famotidine incubated for 20 mins by confocal microscopy analysis; format: cell-based; conditions: HEK-293T
How it was run: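 HEK293T-hH2R-qs5 cells incubated with fluorescent ligand (100 nM) for 20 min at rt in the presence of famotidine (300-fold excess) to define nonspecific binding; membrane localization imaged by confocal laser scanning microscopy, 63x/1.40 oil objective.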

Histamine H2 receptor [6] = biological target: T1, Histamine H2 receptor; test: Displacement of [3H]UR-DE257 from Gsalphas-coupled human H2R expressed in baculovirus infected Sf9 cells incubated for 60 mins by scintillation counting method
Histamine H2 receptor [7] = biological target: T1, Histamine H2 receptor; test: Binding affinity to H2R in human HEK293T cell membrane assessed as drug localization at 100 nM incubated for 20 mins by confocal microscopy analysis; format: cell-based; conditions: HEK-293T
How it was run: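 Live HEK293T-hH2R-qs5 cells exposed to fluorescent ligand at 100 nM, 20 min, room temperature; receptor binding at the cell membrane visualized by confocal laser scanning microscopy (63x/1.40 oil immersion objective).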

Histamine H2 receptor [8] = biological target: T1, Histamine H2 receptor; test: Binding affinity to human H2R expressed in human HEK293T cells incubated for 60 mins by imaging flow cytometry analysis; format: cell-based; conditions: for Ka: HEK-293T
Histamine H2 receptor [9] = biological target: T1, Histamine H2 receptor; test: Binding affinity to human H2R expressed in human HEK293T cells incubated for 60 mins by automated cell imaging analysis; format: cell-based, HEK-293T
Histamine H2 receptor [10] = biological target: T1, Histamine H2 receptor; test: Binding affinity to human H2R expressed in human HEK293T cells incubated for 90 mins by flowcytometry; format: cell-based, HEK-293T
How it was run: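 Flow cytometric saturation binding of fluorescent ligands on suspended HEK293T-hH2R-qs5 cells, 90 min incubation; pKd reported as mean ± SEM from three independent experiments, each in duplicate.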

HEK-293T [11] = test: Cytotoxicity against human HEK293T cells assessed as reduction in cell viability at 150 nM incubated for 60 mins by H33342 staining based imaging analysis; conditions: 1 h, 0.15 µM
Histamine H2 receptor [12] = biological target: T1, Histamine H2 receptor; conditions: Sf9
HEK-293T [13] = test: Cytotoxicity against human HEK293T cells assessed as reduction in cell viability at 500 nM incubated for 90 mins by flow cytometry analysis; format: cell-based; conditions: 1.5 h, 0.5 µM
Histamine H2 receptor [14] = biological target: T1, Histamine H2 receptor; test: Binding affinity to H2R in human HEK293T cell membrane assessed as drug localization at 250 nM incubated for 60 mins followed by compound washoff by confocal microscopy analysis; format: cell-based; conditions: HEK-293T; how it was run: as §1
HEK-293T [15] = test: Cytotoxicity against human HEK293T cells assessed as reduction in cell viability at 1000 nM incubated for 60 mins by H33342 staining based imaging analysis; conditions: 1 h, 1 µM
HEK-293T [16] = test: Cytotoxicity against human HEK293T cells assessed as reduction in cell viability at 500 nM incubated for 60 mins by H33342 staining based imaging analysis; conditions: 1 h, 0.5 µM
Histamine H2 receptor [17] = biological target: T1, Histamine H2 receptor; test: Binding affinity to H2R (unknown origin)
HEK-293T [18] = test: Cytotoxicity against human HEK293T cells assessed as reduction in cell viability at 3000 nM incubated for 60 mins by H33342 staining based imaging analysis; conditions: 1 h, 3 µM
HEK-293T [19] = test: Cytotoxicity against human HEK293T cells assessed as reduction in cell viability at 3000 nM incubated for 90 mins by flow cytometry analysis; format: cell-based; conditions: 1.5 h, 3 µM
HEK-293T [20] = test: Cytotoxicity against human HEK293T cells assessed as reduction in cell viability at 3500 nM incubated for 90 mins by flow cytometry analysis; format: cell-based; conditions: 1.5 h, 3.5 µM
Histamine H2 receptor [21] = biological target: T1, Histamine H2 receptor; test: Binding affinity to human H2R expressing Sf9 cells incubated for 60 mins by microbeta scintillation counter method
Histamine H2 receptor [22] = biological target: T1, Histamine H2 receptor; test: Binding affinity to H2R in human HEK293T cell membrane assessed as drug localization at 500 nM incubated for 60 mins followed by compound washoff by confocal microscopy analysis; format: cell-based; conditions: HEK-293T; how it was run: as §1

SMILES	Activity (Histamine H2 receptor [4])	Ki (Histamine H2 receptor [6]) [nM]	Kd (Histamine H2 receptor [9]) [nM]	Kd (Histamine H2 receptor [10]) [nM]	pKb (Histamine H2 receptor [12])	Activity (HEK-293T [13])	further results
CNc1ccccc1C(=O)NCCN/C(=N\C#N)NCCCOc1cccc(CN2CCCCC2)c1	–	–	–	–	–	–	Ki (Histamine H2 receptor [1]): < 100 nM
C[N+]1=C(/C=C/C=C/C=C2\N(CCCCCC(=O)NCCCCCCNc3c(NCCCOc4cccc(CN5CCCCC5)c4)c(=O)c3=O)c3ccccc3C2(C)C)C(C)(C)c2ccccc21.O=C(O)C(F)(F)F.O=C([O-])C(F)(F)F	inactive	21.4	15.1	12.9	7.73	–	Activity (HEK-293T [2]): Non-Toxic; Activity (Histamine H2 receptor [3]): Active; Activity (Histamine H2 receptor [5]): Active; Activity (Histamine H2 receptor [7]): Active; Ka (Histamine H2 receptor [8]): 15000 to 33300 M⁻¹ s⁻¹; Activity (HEK-293T [11]): Non-Toxic
CC1(C)C(/C=C/C=C/C=C2\N(CCCCCC(=O)NCCCCCCNc3c(NCCCOc4cccc(CN5CCCCC5)c4)c(=O)c3=O)c3ccccc3C2(C)C)=[N+](CCCCS(=O)(=O)[O-])c2ccccc21.O=C(O)C(F)(F)F.O=C(O)C(F)(F)F	–	77.6	16.2	47.9	6.49	Non-Toxic	Activity (Histamine H2 receptor [3]): Active; Activity (Histamine H2 receptor [5]): Active; Activity (Histamine H2 receptor [7]): Active; Ka (Histamine H2 receptor [8]): 15000 to 33300 M⁻¹ s⁻¹; Activity (HEK-293T [16]): Non-Toxic
N#CN=C(NCCCCCCCCNc1ccc([N+](=O)[O-])c2n[o+][n-]c12)NCCCOc1cccc(CN2CCCCC2)c1	–	–	–	–	–	–	Ki (Histamine H2 receptor [1]): < 100 nM
CC1(C)C(/C=C/C=C/C=C2\N(CCCCCC(=O)NCCCCNc3c(NCCCOc4cccc(CN5CCCCC5)c4)c(=O)c3=O)c3cc(S(=O)(=O)O)ccc3C2(C)C)=[N+](CCCCS(=O)(=O)[O-])c2ccccc21	inactive	2040	–	–	–	–	–
CC1(C)C(/C=C/C=C/C=C2\N(CCCCCC(=O)NCCCCCNc3c(NCCCOc4cccc(CN5CCCCC5)c4)c(=O)c3=O)c3ccccc3C2(C)C)=[N+](CCCCS(=O)(=O)[O-])c2ccccc21	–	–	–	–	–	–	pKb (Histamine H2 receptor [17]): 6.89
C[N+]1=C(/C=C/C=C/C=C2\N(CCCCCC(=O)NCCCCNc3c(NCCCOc4cccc(CN5CCCCC5)c4)c(=O)c3=O)c3ccccc3C2(C)C)C(C)(C)c2ccccc21.O=C(O)C(F)(F)F.O=C([O-])C(F)(F)F	–	269	120	288	–	–	Activity (HEK-293T [16]): Non-Toxic; Activity (HEK-293T [20]): Non-Toxic
[3H]CC([3H])C(=O)NCCCCCCNc1c(NCCCOc2cccc(CN3CCCCC3)c2)c(=O)c1=O (centres undefined)	–	–	–	–	–	–	Kd (Histamine H2 receptor [21]): 31 nM
CC1(C)C(/C=C/C=C/C=C2\N(CCCCCC(=O)NCCCCCCNc3c(NCCCOc4cccc(CN5CCCCC5)c4)c(=O)c3=O)c3cc(S(=O)(=O)O)ccc3C2(C)C)=[N+](CCCCS(=O)(=O)[O-])c2ccccc21.O=C(O)C(F)(F)F.O=C(O)C(F)(F)F	–	1320	447	–	–	–	Activity (HEK-293T [18]): Non-Toxic; Activity (Histamine H2 receptor [22]): Active

Second part, led by results:

Activity (Histamine H2 receptor [4])	Ki (Histamine H2 receptor [6]) [nM]	Kd (Histamine H2 receptor [9]) [nM]	Kd (Histamine H2 receptor [10]) [nM]	pKb (Histamine H2 receptor [12])	SMILES	Activity (HEK-293T [13])	further results
inactive	17.4	89.1	18.6	7.85	Cc1cc(/C=C/C=C/c2ccc(N(C)C)cc2)cc(C)[n+]1CCCCCCCNc1c(NCCCOc2cccc(CN3CCCCC3)c2)c(=O)c1=O.O=C(O)C(F)(F)F.O=C([O-])C(F)(F)F	Non-Toxic	Activity (Histamine H2 receptor [5]): Active; Activity (Histamine H2 receptor [14]): Active; Activity (Histamine H2 receptor [7]): Active; Kd (Histamine H2 receptor [8]): 64.6 nM; Ka (Histamine H2 receptor [8]): 71700 M⁻¹ s⁻¹; Activity (HEK-293T [15]): Non-Toxic
–	324	170	562	–	CC1(C)C(/C=C/C=C/C=C2\N(CCCCCC(=O)NCCCCNc3c(NCCCOc4cccc(CN5CCCCC5)c4)c(=O)c3=O)c3ccccc3C2(C)C)=[N+](CCCCS(=O)(=O)[O-])c2ccccc21.O=C(O)C(F)(F)F.O=C(O)C(F)(F)F	–	Activity (HEK-293T [18]): Non-Toxic; Activity (HEK-293T [19]): Non-Toxic
–	17.8	74.1	28.2	–	Cc1cc(/C=C/C=C/c2ccc(N(C)C)cc2)cc(C)[n+]1CCCCNc1c(NCCCOc2cccc(CN3CCCCC3)c2)c(=O)c1=O.O=C(O)C(F)(F)F.O=C([O-])C(F)(F)F	Non-Toxic	Kd (Histamine H2 receptor [8]): 87.1 nM; Activity (HEK-293T [16]): Non-Toxic
inactive	19.5	–	14.5	7.21	Cc1cc(/C=C/C=C/c2ccc(N(C)C)cc2)cc(C)[n+]1CCCCCCNc1c(NCCCOc2cccc(CN3CCCCC3)c2)c(=O)c1=O.O=C(O)C(F)(F)F.O=C([O-])C(F)(F)F	Non-Toxic	–
